This note sets out measurements from ChEMBL document CHEMBL4425177, “Effects of stereochemistry, saturation, and hydrocarbon chain length on the ability of synthetic constrained azacyclic sphingolipids to trigger nutrient transporter down-regulation, vacuolation, and cell death” (Bioorg Med Chem, 2016).

The test system of test [1] is FL5.12. Briefly: Cytotoxicity against mouse FL5.12A cells after 48 hrs by DAPI staining-based flow cytometric analysis. It counts as functional, cell-based. As to conditions: FL5.12, 48 h. In general terms: A flow cytometer gives signals particle by particle.
Test [2] concerns FL5.12. Briefly: Downregulation of CD98 expression level in mouse FL5.12A cells at 2.5 uM measured at 3 hrs by flow cytometric analysis. It is filed as functional. The procedure, abridged:
(§1)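 FL5.12 cells treated at 2.5 µM. Nutrient transporter loss measured as mean ± SEM. Vacuolation scored semi-quantitatively from 0 to 84, roughly twice the percent of cytosol occupied by vacuoles, mean ± SEM.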

The subject of test [3] is FL5.12. Briefly: Induction of vacuolation in mouse FL5.12A cells assessed as vacuolation score at 2.5 uM measured at 3 hrs by fluorescence microscopic analysis. It counts as functional. The gist of the method:
as §1

The test system of test [4] is FL5.12. Briefly: Downregulation of CD98 expression level in mouse FL5.12A cells at 50 uM measured at 3 hrs by flow cytometric analysis.
Test [5] deals with FL5.12. Briefly: Induction of vacuolation in mouse FL5.12A cells assessed as vacuolation score at 50 uM measured at 3 hrs by fluorescence microscopic analysis. It is filed as functional.
Test [6] concerns FL5.12. Briefly: Induction of vacuolation in mouse FL5.12A cells assessed as vacuolation score at 30 uM measured at 3 hrs by fluorescence microscopic analysis. It is filed as functional.
The subject of test [7] is FL5.12. Briefly: Downregulation of CD98 expression level in mouse FL5.12A cells at 30 uM measured at 3 hrs by flow cytometric analysis. It counts as functional.

SMILES strings stand for the structures.

As usually defined, the IC50 is the point on the concentration scale where inhibition reaches its midpoint. A high value points to a need for much substance. In test [1], `CCCCCCCCCCCCc1ccc(CO[C@H]2CN[C@H](CO)C2)cc1.Cl` gave an IC50 of 3.9 µM. The Activity in test [2] was 14%; in test [3] it was 30.
On to `CCCCCCCCc1ccc(CO[C@H]2C[C@H](CO)N(C(C)=O)C2)cc1`, for which half-maximal inhibition in test [1] (IC50) required 29.7 µM. Besides, the Activity in test [4] was 37%; in test [5], 1.
In test [1], `CCCCCCCCCCCCO[C@@H]1CN[C@@H](CO)C1.Cl` yielded a 50% inhibitory concentration (IC50) of 1.2 µM. The Activity in test [2] was 57%; in test [3], 53.
On to `CCCCCCCCc1ccc(CO[C@H]2C[C@H](CO)N(C(=N)N)C2)cc1.Cl.Cl`, for which half-maximal inhibition in test [1] (IC50) was put at 14.2 µM. Moreover, the Activity in test [6] was determined as 0; in test [7] it was 35%.
For `CCCCCCCCCCc1ccc(CO[C@H]2CN[C@H](CO)C2)cc1.Cl`, in test [1], the IC50 worked out at 3.6 µM. Further, the Activity is on record as 28% in test [2] and 36 in test [3].
Regarding `CCCCCC/C=C/c1ccc(CO[C@H]2C[C@H](CO)N(C)C2)cc1.Cl`, half-maximal inhibition in test [1] (IC50) was put at 1.9 µM. The Activity was found to be 31% in test [2] and 26 in test [3].
Take `CCCCCCCCCCCCC/C=C/[C@@H](O)[C@H](CO)NC(C)=O` (stereo in doubt; 9): the concentration for half-maximal inhibition (IC50) in test [1] worked out at 33 µM. The Activity in test [4] was found to be 47%; in test [5], 0.
`CCCCCC/C=C/c1ccc([C@H]2CCN[C@@H]2CO)cc1.Cl` registered an IC50 in test [1] of 1.7 µM. The Activity in test [2] amounted to 58%; in test [3], 84.
Consider `CCCCCCCCC/C=C/CO[C@H]1CN[C@H](CO)C1.Cl`, for which, in test [1], the half-inhibitory concentration (IC50) was 3.3 µM. Also, the Activity is on record as 30% in test [2] and 20 in test [3].
The matching figures for `CCCCCCCCCCCCC/C=C/[C@@H](O)[C@@H](N)CO` [SPHINGOSINE]: 3.6 µM, 48% and 57.
On the same counts, the results for `CCCCCC/C=C/c1ccc([C@H]2CCN(C(C)=O)[C@@H]2CO)cc1` are 46.2 µM, 40% and 2.
In test [1], `CCCCCCCCCCCCc1ccc(CO[C@@H]2CN[C@@H](CO)C2)cc1.Cl` showed a 50% inhibitory concentration (IC50) of 10.1 µM. The Activity amounted to 13% in test [2] and 3 in test [3].
In the case of `CCCCCCCCCCCCC/C=C/[C@@H](O)[C@H](CO)N(C)C` [DIMETHYLSPINGOSINE], in test [1], inhibition was half-maximal at 0.8 µM (IC50). Moreover, the Activity was 69% in test [2] and 72 in test [3].
`CCCCCCCCc1ccc([C@@H]2CCN[C@H]2CO)cc1.Cl` registered an IC50 in test [1] of 1.7 µM. For the same compound, the values for the Activity in test [2] and in test [3] were 47% and 53, respectively.
Take `CCCCCCc1ccc(CO[C@@H]2CN[C@@H](CO)C2)cc1.Cl`: in test [1], the half-inhibitory concentration (IC50) is 2.7 µM. The Activity in test [2] is 30%; in test [3], 0.
The matching figures for `CCCCCCCCCC/C=C/c1ccc(CO[C@@H]2CN[C@@H](CO)C2)cc1.Cl`: 2.8 µM, 52% and 33.
On the same counts, the results for `CCCCCCCCc1ccc(CO[C@@H]2CN[C@@H](CO)C2)cc1.Cl` are 2 µM, 63% and 33.
Take `CCCCCCCCCC/C=C/c1ccc(CO[C@H]2CN[C@H](CO)C2)cc1.Cl`: the half-inhibitory concentration (IC50) in test [1] was determined as 2.4 µM. Moreover, the Activity in test [2] stood at 40%; in test [3], 76.
In turn, `CCCC/C=C/c1ccc(CO[C@H]2CN[C@H](CO)C2)cc1.Cl` yielded an IC50 in test [1] of 5.7 µM. Besides, the values for the Activity in test [2] and in test [3] were 9% and 5, respectively.
`CCCCCCCCc1ccc(CO[C@@H]2C[C@@H](CO)N(C(=N)N)C2)cc1.Cl.Cl` showed a half-inhibitory concentration (IC50) in test [1] of 17.3 µM. In addition, the Activity in test [6] is reported as 0; in test [7] it was 34%.
In test [1], `CCCCCCCCCCCCCCC[C@@H](O)[C@@H](N)CO` [DIHYDROSPINGOSINE] showed an IC50 of 3.5 µM. Besides, the figures for the Activity in test [2] and in test [3] were 47% and 38, respectively.
The matching figures for `CCCCCCCCc1ccc(CCC(N)(CO)CO)cc1` [FINGOLIMOD]: 2.4 µM, 68% and 82.
With `CCCCCC/C=C/c1ccc(CO[C@@H]2CN[C@@H](CO)C2)cc1.Cl`, in test [1], the half-inhibitory concentration (IC50) is 1.4 µM. Moreover, the Activity in test [2] was 64%; in test [3] it was 27.
On the same counts, the results for `CCCCCCCCCCCCO[C@H]1CN[C@H](CO)C1.Cl` are 2.5 µM, 45% and 36.
The matching figures for `CCCCCCCCC/C=C/CO[C@@H]1CN[C@@H](CO)C1.Cl`: 2.6 µM, 34% and 9.
The matching figures for `CCCCCCCCCCCCCCc1ccc(CO[C@H]2CN[C@H](CO)C2)cc1.Cl`: 5.7 µM, 19% and 3.
`CCCCCCCCc1ccc(CO[C@H]2CN[C@H](CO)C2)cc1.Cl` yielded an IC50 in test [1] of 3 µM. Besides, the Activity turned out to be 48% in test [2] and 47 in test [3].
For the compound `CCCCCCCCCCCC/C=C/c1ccc(CO[C@H]2CN[C@H](CO)C2)cc1.Cl`, the half-inhibitory concentration (IC50) in test [1] came to 7.3 µM. The Activity in test [2] came out at 20%; in test [3], 1.
Regarding `CCCCCCCCc1ccc([C@H]2CCN(C(C)=O)[C@@H]2CO)cc1`, in test [1], the IC50 was 39.7 µM. Also, the figures for the Activity in test [2] and in test [3] were 40% and 0, respectively.
In test [1], `CCCCCCCCCCCC/C=C/c1ccc(CO[C@@H]2CN[C@@H](CO)C2)cc1.Cl` registered an IC50 of 5.1 µM. The figures for the Activity in test [2] and in test [3] were 19% and 8, respectively.
Compound `CCCCCCCCCCCCCCc1ccc(CO[C@@H]2CN[C@@H](CO)C2)cc1.Cl` returned an IC50 in test [1] of 10.5 µM. In addition, the Activity in test [2] was 12%; in test [3], 4.
On the same counts, the results for `CCCCCC/C=C/c1ccc(CO[C@H]2CN[C@H](CO)C2)cc1.Cl` are 2.4 µM, 41% and 70.
For the compound `CCCCCCCCc1ccc([C@H]2CCN[C@@H]2CO)cc1.Cl`, the IC50 in test [1] amounted to 1.9 µM. Besides, the Activity was found to be 54% in test [2] and 81 in test [3].
In turn, `CCCC/C=C/c1ccc(CO[C@@H]2CN[C@@H](CO)C2)cc1.Cl` had an IC50 in test [1] of 5.5 µM. Moreover, the Activity in test [2] is reported as 30%; in test [3], 0.
